Source: article PMC7007182 (Molecular imaging and biology, 2020)
Residues, ends and D or L forms follow the SMILES beside them. *: point of attachment. NOTA(2S-Bn(4-NHCS)) = O=C(O)CN1CCN(CC(=O)O)C[C@H](Cc2ccc(NC(=S)*)cc2)N(CC(=O)O)CC1

Columns and labels:
[1] = Ex vivo biodistribution, HepG2 tumor model; type: in vivo, mice; conditions: mouse, total radioactivity
[2] = MicroPET/CT imaging, GPC3-positive HepG2 tumor model; type: in vivo, nude mice; conditions: nude, mouse, iv, 5.55 MBq, total radioactivity
Outline: (§1)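 Nude mice carried subcutaneous HepG2 or McA-RH7777 xenografts (n = 3 per group). Each received 5.55 MBq tracer i.v. under isoflurane. 10-min static microPET/CT scans at 30, 60 and 120 min; 3D-OSEM reconstruction, CT attenuation correction, decay-corrected. %ID/g from ROIs drawn over entire organs. Tumor/muscle, tumor/liver and tumor/kidney ratios calculated from PET data. Mean ± SD; ANOVA or t test.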

[3] = In vitro stability in mouse serum; type: in vitro ADME; conditions: mouse serum at 37 °C, 2 h incubation, HPLC analysis
Outline: (§2)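 Radiotracer prepared by Al[18F]F chelation: peptide, AlCl3, acetic acid and acetonitrile with [18F]fluoride, heated at 100 °C for 10 min. Product purified on a C18 cartridge, eluted with ethanol/10 mM HCl, diluted in saline and sterile-filtered. Incubated 2 h in PBS (room temperature) or mouse serum (37 °C). Percent intact tracer by reverse-phase HPLC.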

[4] = tested on: GPC3-positive HepG2 cells; assay: Cellular uptake in GPC3-positive HepG2 cells; type: cell-based; conditions: 60 min incubation, peak value; n = 4/group, mean ± SD
Outline: (§3)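 Uptake of the Al[18F]F-labelled peptide (radiochemical purity >97 % by HPLC) was measured as a time course in GPC3-positive HepG2 and GPC3-negative McA-RH7777 cells. Uptake is expressed as a percentage. n = 4 per group; mean ± SD.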

[5] = tested on: GPC3-positive HepG2 cells; assay: Cell efflux in GPC3-positive HepG2 cells; type: cell-based; conditions: for cell-associated radioactivity at end of efflux study: end of 1 h efflux study; for cell-associated radioactivity at start of efflux study: start of 1 h efflux study
Outline: (§4)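 Efflux of the Al[18F]F-chelated radiolabelled peptide was followed over time in GPC3-positive HepG2 and GPC3-negative McA-RH7777 hepatoma cells. Cell-associated radioactivity was tracked across the efflux period. n = 4 per group; mean ± SD.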

HepG2 cells = assay: Internalization in HepG2 cells; type: cell-based; conditions: HepG2 cells at 2 h
[6] = In vitro stability in PBS; type: physicochemical; conditions: PBS at room temperature, 2 h incubation, HPLC analysis
Outline: as §2

[7] = MicroPET/CT imaging, GPC3-negative McA-RH7777 tumor model; type: in vivo, nude mice; conditions: nude, mouse, iv, 5.55 MBq, total radioactivity
Outline: as §1

[8] = tested on: GPC3-negative McA-RH7777 cells; assay: Cellular uptake in GPC3-negative McA-RH7777 cells; type: cell-based; conditions: 60 min incubation; n = 4/group, mean ± SD
Outline: as §3

[9] = tested on: GPC3-negative McA-RH7777 cells; assay: Cell efflux in GPC3-negative McA-RH7777 cells; type: cell-based; conditions: efflux study
Outline: as §4

CC(C)C[C@H](NC(=O)[C@H](CCCNC(=N)N)NC(=S)Nc1ccc(C[C@H]2CN(CC(=O)O)CCN(CC(=O)O)CCN2CC(=O)O)cc1)C(=O)N[C@@H](CC(N)=O)C(=O)N[C@H](C(=O)NCC(=O)NCC(=O)N[C@H](C(=O)N[C@@H](Cc1ccc(O)cc1)C(=O)N[C@@H](Cc1ccccc1)C(=O)N[C@@H](CC(C)C)C(=O)N[C@H](C(=O)N[C@H](C(=O)N[C@@H](CCCNC(=N)N)C(=O)N[C@@H](CCC(N)=O)C(=O)O)[C@@H](C)O)[C@@H](C)O)[C@@H](C)O)C(C)C [Al[^18F]F-GP2076] ({NOTA(2S-Bn(4-NHCS))}-RLNVGGTYFLTTRQ-OH; N-terminus and C-terminus assumed) [listing 1 of 2 here]
tissue uptake at 1 h ([1]; HepG2 tumor): 1.13 ± 0.02 %ID/g | tissue uptake at 1 h ([1]; liver): 2.3 ± 0.56 %ID/g | tissue to tissue ratio at 1 h ([2]; HepG2 tumor / kidneys): 0.31 ± 0.04 | tissue to tissue ratio at 0.5 h ([2]; HepG2 tumor / liver): 0.43 ± 0.06 | tissue to tissue ratio at 1 h ([2]; HepG2 tumor / liver): 0.59 ± 0.14 | tissue to tissue ratio at 2 h ([2]; HepG2 tumor / liver): 0.46 ± 0.4 | tissue to tissue ratio at 0.5 h ([2]; HepG2 tumor / muscle): 5.56 ± 1.36 | tissue to tissue ratio at 1 h ([2]; HepG2 tumor / muscle): 5.13 ± 2.08 | tissue to tissue ratio at 2 h ([2]; HepG2 tumor / muscle): 2.68 ± 0.29 | tissue uptake at 0.5 h ([2]; HepG2 tumor): 2.2 ± 0.36 %ID/g | tissue uptake at 1 h ([2]; HepG2 tumor): 2.13 ± 0.55 %ID/g | tissue uptake at 2 h ([2]; HepG2 tumor): 0.73 ± 0.32 %ID/g | tissue uptake at 0.5 h ([2]; kidneys): 9.83 ± 3.69 %ID/g | tissue uptake at 1 h ([2]; kidneys): 7.03 ± 2.32 %ID/g | tissue uptake at 0.5 h ([2]; liver): 5.1 ± 0.53 %ID/g | tissue uptake at 1 h ([2]; liver): 3.7 ± 0.98 %ID/g

CC(C)C[C@H](NC(=O)[C@H](CCCNC(=N)N)NC(=S)Nc1ccc(C[C@H]2CN(CC(=O)O)CCN(CC(=O)O)CCN2CC(=O)O)cc1)C(=O)N[C@@H](CC(N)=O)C(=O)N[C@H](C(=O)NCC(=O)NCC(=O)N[C@H](C(=O)N[C@@H](Cc1ccc(O)cc1)C(=O)N[C@@H](Cc1ccccc1)C(=O)N[C@@H](CC(C)C)C(=O)N[C@H](C(=O)N[C@H](C(=O)N[C@@H](CCCNC(=N)N)C(=O)N[C@@H](CCC(N)=O)C(=O)O)[C@@H](C)O)[C@@H](C)O)[C@@H](C)O)C(C)C [Al[^18F]F-GP2076] ({NOTA(2S-Bn(4-NHCS))}-RLNVGGTYFLTTRQ-OH; N-terminus and C-terminus assumed) [listing 2 of 2 here]
intact radiotracer in mouse serum [3]: > 95% | cell uptake in HepG2 cells [4]: 1.08 ± 0.04% | cell-associated radioactivity at end of efflux study [5]: 0.21% | cell-associated radioactivity at start of efflux study [5]: 1.04% | internalization (HepG2 cells): < 10 % of cell uptake | intact radiotracer in PBS [6]: > 95%

CC(C)C[C@H](NC(=O)[C@H](CCCNC(=N)N)NC(=O)[C@H](CC(N)=O)NC(=O)[C@H](CC(=O)O)NC(=O)[C@H](CCCNC(=N)N)NC(=O)CNC(=O)CNC(=O)CNC(=S)Nc1ccc(C[C@H]2CN(CC(=O)O)CCN(CC(=O)O)CCN2CC(=O)O)cc1)C(=O)N[C@@H](CC(N)=O)C(=O)N[C@H](C(=O)NCC(=O)NCC(=O)N[C@H](C(=O)N[C@@H](Cc1ccc(O)cc1)C(=O)N[C@@H](Cc1ccccc1)C(=O)N[C@@H](CC(C)C)C(=O)N[C@H](C(=O)N[C@H](C(=O)N[C@@H](CCCNC(=N)N)C(=O)N[C@@H](CCC(N)=O)C(=O)O)[C@@H](C)O)[C@@H](C)O)[C@@H](C)O)C(C)C [Al[^18F]F-GP2633] ({NOTA(2S-Bn(4-NHCS))}-GGGRDNRLNVGGTYFLTTRQ-OH; N-terminus and C-terminus assumed) [listing 1 of 2 here]
tissue uptake at 1 h ([1]; HepG2 tumor): 1.96 ± 0.29 %ID/g | tissue uptake at 1 h ([1]; liver): 0.97 ± 0.07 %ID/g | tissue to tissue ratio at 1 h ([2]; HepG2 tumor / kidneys): 0.09 ± 0.01 | tissue to tissue ratio at 0.5 h ([2]; HepG2 tumor / liver): 1.77 ± 0.2 | tissue to tissue ratio at 1 h ([2]; HepG2 tumor / liver): 2 ± 0.18 | tissue to tissue ratio at 2 h ([2]; HepG2 tumor / liver): 1.28 ± 0.25 | tissue to tissue ratio at 0.5 h ([2]; HepG2 tumor / muscle): 9.11 ± 0.79 | tissue to tissue ratio at 1 h ([2]; HepG2 tumor / muscle): 12.2 ± 0.62 | tissue to tissue ratio at 2 h ([2]; HepG2 tumor / muscle): 6.2 ± 1.8 | tissue uptake at 0.5 h ([2]; HepG2 tumor): 3.13 ± 0.31 %ID/g | tissue uptake at 1 h ([2]; HepG2 tumor): 3.37 ± 0.35 %ID/g | tissue uptake at 2 h ([2]; HepG2 tumor): 1.3 ± 0.17 %ID/g | tissue uptake at 0.5 h ([2]; kidneys): 39.4 ± 0.98 %ID/g | tissue uptake at 1 h ([2]; kidneys): 36.9 ± 2.05 %ID/g | tissue uptake at 0.5 h ([2]; liver): 1.8 ± 0.36 %ID/g | tissue uptake at 1 h ([2]; liver): 1.7 ± 0.26 %ID/g | tissue to tissue ratio at 0.5 h ([7]; McA-RH7777 tumor / muscle): 3.87 ± 1.97 | tissue to tissue ratio at 1 h ([7]; McA-RH7777 tumor / muscle): 6.2 ± 2.67 | tissue uptake at 0.5 h ([7]; McA-RH7777 tumor): 1.75 ± 0.05 %ID/g | tissue uptake at 1 h ([7]; McA-RH7777 tumor): 1.64 ± 0.03 %ID/g | tissue uptake at 2 h ([7]; McA-RH7777 tumor): 0.66 ± 0.06 %ID/g

CC(C)C[C@H](NC(=O)[C@H](CCCNC(=N)N)NC(=O)[C@H](CC(N)=O)NC(=O)[C@H](CC(=O)O)NC(=O)[C@H](CCCNC(=N)N)NC(=O)CNC(=O)CNC(=O)CNC(=S)Nc1ccc(C[C@H]2CN(CC(=O)O)CCN(CC(=O)O)CCN2CC(=O)O)cc1)C(=O)N[C@@H](CC(N)=O)C(=O)N[C@H](C(=O)NCC(=O)NCC(=O)N[C@H](C(=O)N[C@@H](Cc1ccc(O)cc1)C(=O)N[C@@H](Cc1ccccc1)C(=O)N[C@@H](CC(C)C)C(=O)N[C@H](C(=O)N[C@H](C(=O)N[C@@H](CCCNC(=N)N)C(=O)N[C@@H](CCC(N)=O)C(=O)O)[C@@H](C)O)[C@@H](C)O)[C@@H](C)O)C(C)C [Al[^18F]F-GP2633] ({NOTA(2S-Bn(4-NHCS))}-GGGRDNRLNVGGTYFLTTRQ-OH; N-terminus and C-terminus assumed) [listing 2 of 2 here]
intact radiotracer in mouse serum [3]: > 98% | cell uptake in HepG2 cells [4]: 1.15 ± 0.05% | cellular uptake in McA-RH7777 cells [8]: 0.30 ± 0.03% | time for radioactivity to wash out to the baseline [9]: ≤ 5 min | cell-associated radioactivity at end of efflux study [5]: 0.27% | cell-associated radioactivity at start of efflux study [5]: 1.13% | internalization (HepG2 cells): < 10 % of cell uptake | intact radiotracer in PBS [6]: > 98%
